Measured values: ChEMBL document CHEMBL3596149, “Thermodynamics and kinetic studies in the binding interaction of cyclic naphthalene diimide derivatives with double stranded DNAs” (Bioorg Med Chem, 2015)
The source made the active and inactive calls. The rule behind the calls is not given here.

Legend:
[1] = Selectivity index, ratio of binding constant K for poly[d(A-T)]2 DNA (unknown origin) to binding constant K for poly[d(G-C)]2 DNA (unknown origin)
Procedure, shortened: (§1)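 The ratio uses binding constants from UV-vis Scatchard/McGhee–von Hippel titrations. Conditions were 6.7 µM ligand, 25°C, 10 mM MES pH 6.25, 100 mM NaCl, 1 mM EDTA.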

[2] = Binding affinity to poly[d(G-C)]2 DNA (unknown origin) assessed as association constant by stopped flow kinetics assay
Procedure, shortened: (§2)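 Ligand was mixed with DNA in a stopped-flow instrument, in 10 mM MES pH 6.25 with 0.1 M NaCl and 1 mM EDTA. Ligand to DNA base-pair ratio was 1:10. Absorbance was followed at the ligand maximum (383 nm). Traces were fitted to a single exponential, and apparent rate constants were plotted against DNA concentration.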

[3] = system: Calf thymus DNA; experiment: Binding affinity to calf thymus DNA assessed as association constant by stopped flow kinetics assay; format: nucleic-acid assay; conditions: Bos taurus; procedure, shortened: as §2
[4] = Binding affinity to poly[d(G-C)]2 DNA (unknown origin) assessed as dissociation constant by stopped flow kinetics assay
Procedure, shortened: (§3)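 Dissociation was SDS-driven and measured by stopped-flow. Equal volumes of 1% SDS and ligand–DNA complex (ligand:bp 1:10) were mixed rapidly. Buffer was 10 mM MES pH 6.25 with 100 mM NaCl and 1 mM EDTA. Absorbance was recorded over time, and k_d was obtained by nonlinear fitting of the trace.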

[5] = Binding affinity to poly[d(A-T)]2 DNA (unknown origin) assessed as association constant by stopped flow kinetics assay; procedure, shortened: as §2
[6] = system: Calf thymus DNA; experiment: Binding affinity to calf thymus DNA assessed as change in enthalpy by thermodynamics analysis; format: nucleic-acid assay; conditions: Bos taurus
Procedure, shortened: (§4)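 Binding constants for CT-DNA were obtained by UV-vis titration at 20–27.5°C in 10 mM MES pH 6.25 with 0.1 M NaCl and 1 mM EDTA. ΔH and ΔS were taken from a van't Hoff plot of lnK vs 1/T. ΔG at 25°C came from the Gibbs equation.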

[7] = Selectivity index, ratio of binding constant K for calf thymus DNA to binding constant K for poly[d(G-C)]2 DNA (unknown origin); procedure, shortened: as §1
[8] = Binding affinity to poly[d(A-T)]2 DNA (unknown origin) assessed as dissociation constant by stopped flow kinetics assay; procedure, shortened: as §3
[9] = Binding affinity to poly[d(G-C)]2 DNA (unknown origin) assessed as hypochromicity by UV-vis titration method
Procedure, shortened: (§5)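 Titration was the same as the UV-vis binding titration: 6.7 µM ligand, 10 mM MES pH 6.25, 100 mM NaCl, 1 mM EDTA, 25°C. Hypochromicity was calculated as H% = (A383 free − A383 bound)/A383 free × 100.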

[10] = Binding affinity to poly[d(A-T)]2 DNA (unknown origin) assessed as hypochromicity by UV-vis titration method; procedure, shortened: as §5
[11] = system: Calf thymus DNA; experiment: Binding affinity to calf thymus DNA assessed as hypochromicity by UV-vis titration method; format: nucleic-acid assay; conditions: Bos taurus; procedure, shortened: as §5
[12] = system: Calf thymus DNA; experiment: Binding affinity to calf thymus DNA assessed as dissociation constant by stopped flow kinetics assay; format: nucleic-acid assay, Bos taurus; procedure, shortened: as §3
[13] = system: Nucleic Acid; experiment: Induction of DNA intercalation of pUC19 DNA assessed as compound level causing DNA re-supercoiling in presence of topoisomerase-1 incubated for 1 hr at 37 degC by electrophoresis method; format: nucleic-acid assay; conditions: Escherichia coli
Procedure, shortened: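 pUC19 (0.25 µg) was preincubated with 5 U topoisomerase I for 5 min at 37°C. Reaction buffer was 35 mM Tris-HCl pH 8.0, 72 mM KCl, 5 mM MgCl2, 5 mM DTT, 5 mM spermidine and 0.1% BSA. Ligand (2.0–50 µM) was then added for 1 h at 37°C. After SDS/proteinase K treatment, extraction and ethanol precipitation, DNA was run on 1% agarose in TAE (18 V, 3.5 h) and GelStar-stained.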

[14] = system: Calf thymus DNA; experiment: Binding affinity to calf thymus DNA assessed as delta(logK)/delta(log[Na+]) ratio at 0.05 to 0.125 M NaCl by UV-vis titration method; format: nucleic-acid assay; conditions: Bos taurus
Procedure, shortened: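 Binding constants for CT-DNA were measured by UV-vis Scatchard titration in 10 mM MES pH 6.25 with 1 mM EDTA at varied NaCl. The ratio is the slope of log K plotted against −log[Na+].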

[15] = system: Calf thymus DNA; experiment: Binding affinity to calf thymus DNA assessed as change in free energy at 25 degC by thermodynamics analysis; format: nucleic-acid assay; conditions: Bos taurus; procedure, shortened: as §4
[16] = system: Calf thymus DNA; experiment: Binding affinity to calf thymus DNA assessed as change in entropy by thermodynamics analysis; format: nucleic-acid assay; conditions: Bos taurus; procedure, shortened: as §4
[17] = system: Calf thymus DNA; experiment: Binding affinity to calf thymus DNA assessed as increase in positive and negative CD bands at 5 to 50 uM at 25 degC by CD spectroscopy; format: nucleic-acid assay; conditions: Bos taurus
Procedure, shortened: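 Ligand at 5–50 µM was added to 100 µM/bp CT-DNA in 10 mM MES pH 6.25 with 100 mM NaCl and 1 mM EDTA, at 25°C. CD spectra were recorded, including the induced CD region at 320–400 nm.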

Structure (SMILES)	Selectivity Index [1]	K [2]	K [3]	Kd [4]	K [5]	deltaH [6]	Selectivity Index [7]	Kd [8]	Activity [9]	Activity [10]	Activity [11]	Kd [12]	Activity [13]	Ratio [14]	deltaG [15]	deltaS [16]	Activity [17]
O=C1NCCCN2CCN(CCCN3C(=O)c4ccc5c6c(ccc(c46)C3=O)C(=O)N(CCCN3CCN(CCCNC(=O)c4ccc1cc4)CC3)C5=O)CC2	9	34000 M⁻¹ s⁻¹	60000 M⁻¹ s⁻¹	0.003 s⁻¹	120000 M⁻¹ s⁻¹	7.8 kcal/mol	9	0.15 s⁻¹	61%	47%	60%	0.1 s⁻¹	2 µM	0.72	-8 kcal/mol	0.053 kcal/mol	–
CN(C)CCCN1C(=O)c2ccc3c4c(ccc(c24)C1=O)C(=O)N(CCCN(C)C)C3=O	–	84000 M⁻¹ s⁻¹	120000 M⁻¹ s⁻¹	0.3 s⁻¹	260000 M⁻¹ s⁻¹	-6.7 kcal/mol	–	2.6 s⁻¹	61%	60%	62%	1.1 s⁻¹	–	0.83	-7.6 kcal/mol	0.003 kcal/mol	–
CN1CCCNC(=O)c2ccc(cc2)C(=O)NCCCN(C)CCCN2C(=O)c3ccc4c5c(ccc(c35)C2=O)C(=O)N(CCC1)C4=O	–	26000 M⁻¹ s⁻¹	120000 M⁻¹ s⁻¹	1 s⁻¹	32000 M⁻¹ s⁻¹	9.2 kcal/mol	–	4.2 s⁻¹	61%	49%	60%	1.1 s⁻¹	10 µM	0.74	-7 kcal/mol	0.054 kcal/mol	Active
